Experimental data published in paper PMC4075987 (Biochemistry, 2014).
“Also recorded” adds a separate entry of the source. Read-outs that look alike come from different tables or passages of the source. Square brackets hold non-standard residues; d marks the D form. Peptide text beside a SMILES is read from it. Orn(N5-OH,N5-Ac) = CC(=O)N(O)CCC[C@H](N)C(=O)O

Assays:
apo-FbpABp [1] = target: T1, apo-FbpABp (Bordetella pertussis, UniProt Q7VXW9); type: binding
T1 sequence (Q7VXW9 31-349): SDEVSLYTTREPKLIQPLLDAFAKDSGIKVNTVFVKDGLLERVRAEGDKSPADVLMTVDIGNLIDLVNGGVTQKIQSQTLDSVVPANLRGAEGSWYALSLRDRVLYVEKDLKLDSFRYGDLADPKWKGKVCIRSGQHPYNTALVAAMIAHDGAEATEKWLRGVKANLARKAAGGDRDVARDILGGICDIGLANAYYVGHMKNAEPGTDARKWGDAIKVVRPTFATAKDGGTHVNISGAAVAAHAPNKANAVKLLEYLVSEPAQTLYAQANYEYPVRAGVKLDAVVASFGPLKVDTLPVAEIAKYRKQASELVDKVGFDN

FbpABp = type: binding, Bordetella pertussis; conditions: absence of a suitable synergistic anion
In short: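 Recombinant B. pertussis FbpA was made periplasmically in B. bronchiseptica ΔfbpA grown in iron-depleted Stainer–Scholte medium at 35 °C, then osmotic-shock extracted and DEAE-purified. Apo-protein took 50 equiv carbonate/oxalate (30 min) then 10 equiv Fe(ClO4)3 (overnight, 4 °C, filtered), or 10 equiv citrate/NTA then 2 equiv 1:1 Fe-anion. Iron was titrated to maximal CT band, dialysed, then competed against EDTA; pH 6.5 MES/NaCl.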

apo-FbpABp [2] = target: T1, apo-FbpABp; conditions: pH 6.5, 50 mM MES, 100 mM NaCl; monitored 3 h
apo-FbpABp [3] = target: T1, apo-FbpABp; experiment: UV-vis spectral difference experiment between apo-DFB and apo-FbpABp; type: binding; conditions: results not shown
[4] = read-out: Kd (apparent Fe3+-siderophore/apo-FbpABp dissociation constant, eq 3), ferric siderophore complex, one-site model, 50 mM MES, 100 mM NaCl, pH 6.5, room temperature

Compound: O=C(N[C@H]1COC(=O)[C@@H](NC(=O)c2cccc(O)c2O)COC(=O)[C@@H](NC(=O)c2cccc(O)c2O)COC1=O)c1cccc(O)c1O [ENT, enterobactin]
- Kd (apo-FbpABp [1]): ~1000 nM
- quenching of apo-protein fluorescence emission band by apo-siderophore (apo-FbpABp [1]; apo-siderophore, final protein:apo-siderophore 1:4 (ALC), 1:2 (ENT)): < 16%

Compound: CC(=O)N([O-])CCC[C@@H]1NC(=O)CNC(=O)CNC(=O)CNC(=O)[C@H](CCCN([O-])C(C)=O)NC(=O)[C@H](CCCN([O-])C(C)=O)NC1=O.[Fe+3] [FC, ferrichrome] (cyclo(GGG[Orn(N5-OH,N5-Ac)][Orn(N5-OH,N5-Ac)][Orn(N5-OH,N5-Ac)]))
- Kd (apo-FbpABp [1]; [4]): ~1000 nM

Compound: [Fe+3] [Fe^3+, Ferric iron]
- Fe3+ sequestration by FbpABp (FbpABp): No Fe^3+ sequestration was observed

Compound: O=C1CCC(=O)N(O)CCC(O)CNC(=O)CCC(=O)N(O)CCC(O)CN1 (centres unmarked) [ALC, alcaligin]
- Kd (apo-FbpABp [1]; [4]): ~100 nM

Compound: ferric-alcaligin [Fe2(ALC)3]
- Qmax (maximum % quenching) (apo-FbpABp [1]; ferric siderophore complex, emission 352 nm, excitation 297 nm, pH 6.5): ~80%
- blue shift of FbpABp emission band (apo-FbpABp [1]; on addition of ferric siderophore to apo-FbpABp): ~8 nm
- Kd (apo-FbpABp [1]; [4]): 130 ± 40 nM
- change of ferric siderophore CT band after addition of apo-FbpABp (apo-FbpABp [2]): shift in λmax from 428 nm (CT band for Fe2ALC3) to 410 nm; also recorded: λmax shifted from 428 to 410 nm

Compound: CC(=O)N(O)CCCCCNC(=O)CCC(=O)N(O)CCCCCNC(=O)CCC(=O)N(O)CCCCCN [DFB, desferrioxamine B]
- Kd (apo-FbpABp [1]): ~1000 nM
- binding of apo-siderophore by apo-FbpABp (apo-FbpABp [3]): not able to bind an apo-siderophore effectively
